The results in this text go back to ChEMBL document CHEMBL1649563, “Nukacin ISK-1, a bacteriostatic lantibiotic” (2009).

In experiment [1] the test system is Bacillus subtilis. The experiment is described as follows: Antibacterial activity against Bacillus subtilis JCM 1465 assessed as induction of pore formation-associated efflux of ATP by fluorescence assay. The class given is functional, organism-based. In a few lines:
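ATP efflux from B. subtilis JCM 1465T cells treated with lantibiotic at 10× MIC, detected with a Lucifer-HS ATP detection kit. Run twice, representative data shown.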

For experiment [2], the system named is Bacillus subtilis. The experiment is described as follows: Antibacterial activity against Bacillus subtilis JCM 1465 assessed as induction of pore formation-associated efflux of K+ ion by fluorescence assay. The class given is functional, organism-based. In a few lines:
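K+ efflux from B. subtilis JCM 1465T cells exposed to lantibiotic at 10× MIC, measured with potassium-binding benzofuran isophthalate-AM (PBFI). Expressed relative to total K+ released after adding 1 μM nisin (100%). Run twice.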

Experiment [3] concerns Lactobacillus sakei. The experiment is described as follows: Bacteriostatic against Lactobacillus sakei JCM 1157 assessed as decrease in cell viability after 24 hrs by turbidity assay. It is filed as functional. As to conditions: Latilactobacillus sakei.
Experiment [4] deals with Micrococcus luteus. The experiment in a line: Antibacterial activity against Micrococcus luteus IFO 12708. The class given is functional. In short, it runs like this: (§1)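 Spot-on-lawn method against each indicator strain, giving MIC. Activity determined at least twice per lantibiotic.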
In experiment [5] the test system is Bacillus subtilis. The experiment is described as follows: Antibacterial activity against Bacillus subtilis JCM 1465 assessed as decrease in bacterial cell wall thickness by microscopy. It is filed as functional, organism-based. In a few lines:
(§2)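 B. subtilis JCM 1465T treated at 10× MIC for 90 min against an untreated control, then prepared for transmission electron microscopy. Longitudinal and cross sections examined.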

Experiment [6] has as its system Enterococcus faecalis. The experiment is described as follows: Antibacterial activity against Enterococcus faecalis TUA 1344L. The class given is functional. In short, it runs like this: as §1
The subject of experiment [7] is Listeria innocua. The experiment in a line: Antibacterial activity against Listeria innocua ATCC 33090. The class given is functional. In short, it runs like this:
as §1

The subject of experiment [8] is Bacillus subtilis. The experiment in a line: Antibacterial activity against Bacillus subtilis JCM 1465 assessed as single arrangement of initial stage of septal orientation by microscopy. It is filed as functional, organism-based. In a few lines:
as §2

Experiment [9] relates to Bacillus subtilis. The experiment in a line: Antibacterial activity against Bacillus subtilis JCM 1465. The class given is functional. In a few lines:
as §1

In experiment [10] the test system is Staphylococcus carnosus. The experiment in a line: Antibacterial activity against Staphylococcus carnosus TM300. It is filed as functional. In short, it runs like this:
as §1

The test system of experiment [11] is Lactobacillus sakei. The experiment is described as follows: Bacteriostatic against Lactobacillus sakei JCM 1157 assessed as lysis of cell after 24 hrs by spectrophotometry. It is filed as functional. As to conditions: Latilactobacillus sakei.
For experiment [12], the system named is Bacillus subtilis. The experiment is described as follows: Antibacterial activity against Bacillus subtilis JCM 1465 assessed as dissipation of membrane potential by fluorescence assay. The class given is functional, organism-based.
The test system of experiment [13] is Lactococcus lactis. The experiment is described as follows: Antibacterial activity against Lactococcus lactis ATCC 19435. The class given is functional. In a few lines:
as §1

Experiment [14] concerns Lactobacillus sakei. The experiment is described as follows: Antibacterial activity against Lactobacillus sakei JCM 1157. The note with it: Latilactobacillus sakei. It is filed as functional. In short, it runs like this:
as §1

For experiment [15], the system named is Bacillus subtilis. The experiment in a line: Antibacterial activity against Bacillus subtilis JCM 1465 assessed as detachment of plasma membrane from cell wall by microscopy. The class given is functional, organism-based. In short, it runs like this: as §2
The test system of experiment [16] is Cell membrane. The experiment is described as follows: Binding affinity to cell membrane of Bacillus subtilis JCM 1465 assessed as dissipation of nisin A-induced membrane potential.
Experiment [17] has as its system Lactiplantibacillus plantarum. The experiment is described as follows: Antibacterial activity against Lactobacillus plantarum ATCC 14617. As to conditions: ATCC 14917, in the assay text read “ATCC 14917” for “ATCC 14617”. The class given is functional. In a few lines:
as §1

In brackets after ≈: the same amount, converted by molar mass. Activity calls are given as the source filed them. The calls are words filed in the database; no cut-off is given here.

As a reminder, the MIC is the least concentration at which growth counts as inhibited.

For the compound `C/C=C1\NC(=O)[C@H](Cc2ccccc2)NC(=O)[C@H](C(C)C)NC(=O)[C@H](Cc2ccccc2)NC(=O)[C@H](CCC(N)=O)NC(=O)[C@H](Cc2ccccc2)NC(=O)[C@@H]2CSC[C@@H](C(=O)N[C@@H](CO)C(=O)O)NC(=O)[C@H](CSC[C@@H]3NC(=O)[C@H](C(C)C)NC(=O)[C@@H](NC(=O)[C@@H]4CCCN4C(=O)[C@@H](NC(=O)[C@@H](NC(=O)CNC(=O)[C@H](CO)NC(=O)[C@H](CCCCN)NC(=O)[C@H](CCCCN)NC(=O)[C@@H](N)CCCCN)C(C)C)[C@@H](C)CC)[C@H](C)SC[C@H](NC(=O)[C@H](CC(=O)O)NC(=O)[C@H](Cc4cnc[nH]4)NC3=O)C(=O)N[C@@H](Cc3cnc[nH]3)C(=O)N[C@@H](CCSC)C(=O)N[C@@H](CC(N)=O)C(=O)N2)NC1=O`, the outcome in [1], in experiment [2] and in [12] was inactive. The result in experiment [3], in experiment [5], in experiment [8] and in experiment [11] was Active. Besides, the MIC in [4] was determined as 2.08 µM (≈ 6.16 µg/mL); in experiment [6], 4.16 µM (≈ 12.3 µg/mL); in [7], 16.6 µM (≈ 49.2 µg/mL); in [9] it was 0.26 µM (≈ 0.769 µg/mL); in experiment [10], 0.26 µM (≈ 0.769 µg/mL); in experiment [13], 0.52 µM (≈ 1.54 µg/mL). Besides, in [14], the lowest concentration to inhibit growth (MIC) was 0.26 µM (≈ 0.769 µg/mL).
Consider `C=C(NC(=O)[C@@H](NC(=O)[C@H](Cc1cnc[nH]1)NC(=O)[C@@H](NC(=O)[C@H](CO)NC(=O)[C@@H]1CSC(C)[C@@H]2NC(=O)[C@H](C)NC(=O)[C@@H](NC(=O)N(CCCCN)C(=O)[C@H](CCCCN)NC(=O)[C@@H](CCSC)NC(=O)[C@H](CC(N)=O)NC(=O)[C@@H]3CSC(C)[C@H](NC(=O)[C@H](CCCCN)NC(=O)[C@@H]4CSC(C)[C@H](NC(=O)[C@@H]5CSC[C@H](NC(=O)/C(=C/C)NC(=O)[C@@H](N)[C@@H](C)CC)C(=O)N[C@@H](CC(C)C)C(=O)NC(=C)C(=O)N[C@@H](CC(C)C)C(=O)N5)C(=O)N5CCC[C@H]5C(=O)NCC(=O)N4)C(=O)NCC(=O)N[C@@H](C)C(=O)N[C@@H](CC(C)C)C(=O)N[C@H](CCSC)C(=O)NCC(=O)N3)C(C)SC[C@H](NC2=O)C(=O)N[C@@H](Cc2cnc[nH]2)C(=O)N1)[C@@H](C)CC)C(C)C)C(=O)N[C@@H](CCCCN)C(=O)O` (stereo partly specified), for which the result in experiment [1], in [2], in experiment [15] and in [16] was Active. In addition, the minimum inhibitory concentration (MIC) in experiment [4] came out at 0.032 µM (≈ 0.111 µg/mL); in experiment [6], 0.26 µM (≈ 0.902 µg/mL); in [7] it was 0.065 µM (≈ 0.225 µg/mL); in [9], 0.008 µM (≈ 0.0277 µg/mL); in experiment [10], 0.016 µM (≈ 0.0555 µg/mL); in [13], 0.065 µM (≈ 0.225 µg/mL). The values for the MIC in experiment [17] and in experiment [14] were 1.04 µM (≈ 3.61 µg/mL) and 0.008 µM (≈ 0.0277 µg/mL), respectively.
